Assay results: ChEMBL document CHEMBL1126137, “Structure-function studies in a series of carboxyl-terminal octapeptide analogues of anaphylatoxin C5a” (J Med Chem, 1992)
Where a SMILES comes first, the peptide text is derived from it. [ ]: non-standard residue; d: D form. Cha = N[C@@H](CC1CCCCC1)C(=O)O; Nle = CCCC[C@H](N)C(=O)O

Key:
[1] = Compound was evaluated for its ability to stimulate polymorphonuclear leukocyte (PMNL) chemokinetic migration; assay type: functional, Homo sapiens
Outline: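 Human blood PMNL from density-gradient centrifugation, with hypotonic red-cell lysis and three washes. Cells at 2×10^8/mL in 0.3% agarose, set as 1-μL droplets, chilled 10 min on ice, then overlaid with buffer ± stimulus. Buffer: Earle's salts, 20 mM HEPES pH 7.0, 0.25% gelatin. Run 2 h at 37 °C. Migration from droplet edge, minus buffer control, as % of peak rC5a response. Dose-response dosing.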

[2] = biological target: T1, C5a anaphylatoxin chemotactic receptor 1 (Homo sapiens, UniProt P21730); test: Ability to inhibit the binding of […] to polymorphonuclear leukocyte (PMNL) membrane receptor
T1 sequence (P21730 whole entry): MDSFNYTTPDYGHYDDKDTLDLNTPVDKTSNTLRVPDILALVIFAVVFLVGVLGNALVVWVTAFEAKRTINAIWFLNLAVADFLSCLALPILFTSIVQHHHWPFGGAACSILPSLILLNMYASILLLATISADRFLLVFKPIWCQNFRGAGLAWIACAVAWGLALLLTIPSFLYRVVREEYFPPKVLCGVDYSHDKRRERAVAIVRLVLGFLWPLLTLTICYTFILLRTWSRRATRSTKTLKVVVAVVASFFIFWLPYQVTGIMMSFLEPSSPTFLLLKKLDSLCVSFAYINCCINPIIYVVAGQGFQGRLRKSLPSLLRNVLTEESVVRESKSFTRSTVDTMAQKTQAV
Outline: (§1)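 Competition for radioiodinated C5a binding to human PMNL membranes, isolated by nitrogen cavitation and Percoll gradient. Tracer made by glucose oxidase-lactoperoxidase iodination and affinity-purified. Buffered balanced salts (pH 7.0), 0.25% gelatin, protease inhibitors, 50–250 pM 125I-C5a, 5–20 μg/mL membranes. 60 min, ambient temperature, filtration. IC50 from linear regression; Ki by Cheng–Prusoff. Single-point lines give percent inhibition at 1 mM peptide.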

[3] = biological target: T2, C5a anaphylatoxin chemotactic receptor 1 (Homo sapiens) (UniProt P21730); test: Compound was evaluated for its ability to inhibit the binding of […] to polymorphonuclear leukocyte (PMNL) membrane receptor at 1 mM concentration.; outline: as §1
T2 sequence (whole entry): T1 sequence (P21730 whole entry)

Compound | Efficacy [1] | Ki [2] | inhibition [3]
CC(=O)N[C@@H](Cc1c[nH]cn1)C(=O)N[C@@H](CCCCN)C(=O)N[C@@H](CC(=O)O)C(=O)N[C@@H](CC1CCCCC1)C(=O)N[C@@H](CC1CCCCC1)C(=O)N[C@H](C(=O)N[C@H](C)C(=O)N[C@@H](CCCN=C(N)N)C(=O)O)C(C)C | 60% | 1.6 µM | –
CC[C@H](C)[C@H](NC(=O)[C@H](CC1CCCCC1)NC(=O)[C@H](CC1CCCCC1)NC(=O)[C@H](CC(=O)O)NC(=O)[C@H](CCCCN)NC(=O)[C@H](Cc1c[nH]cn1)NC(C)=O)C(=O)N[C@H](C)C(=O)N[C@@H](CCCN=C(N)N)C(=O)O | 56% | 2 µM | –
CC(=O)N[C@@H](Cc1c[nH]cn1)C(=O)N[C@@H](CCCCN)C(=O)N[C@@H](CC(=O)O)C(=O)N[C@@H](Cc1ccc(O)cc1)C(=O)N[C@@H](Cc1ccc(O)cc1)C(=O)N[C@@H](Cc1ccc(O)cc1)C(=O)N[C@H](C)C(=O)N[C@@H](CCCN=C(N)N)C(=O)O | – | – | < 20%
CC(=O)N[C@@H](Cc1c[nH]cn1)C(=O)N[C@@H](CCCCN)C(=O)N[C@@H](CC(=O)O)C(=O)N[C@@H](CC1CCCCC1)C(=O)N[C@@H](CC1CCCCC1)C(=O)N[C@@H](CC1CCCCC1)C(=O)NCC(=O)N[C@@H](CCCN=C(N)N)C(=O)O (Ac-HKD[Cha][Cha][Cha]GR-OH) | 75% | 25 µM | –
CSCC[C@H](NC(=O)[C@H](CC(=O)O)NC(=O)[C@H](CCCCN)NC(=O)[C@H](Cc1c[nH]cn1)NC(C)=O)C(=O)N[C@@H](CCC(N)=O)C(=O)N[C@@H](CC1CCCCC1)C(=O)NCC(=O)N[C@@H](CCCN=C(N)N)C(=O)O (Ac-HKDMQ[Cha]GR-OH) | – | – | 30%
CC(=O)N[C@@H](Cc1c[nH]cn1)C(=O)N[C@@H](CCCCN)C(=O)N[C@@H](CC(=O)O)C(=O)N[C@@H](CC1CCCCC1)C(=O)N[C@@H](CC1CCCCC1)C(=O)N[C@@H](CC(C)C)C(=O)N[C@H](C)C(=O)N[C@@H](CCCN=C(N)N)C(=O)O | 57% | 2.9 µM | –
CC(=O)N[C@@H](Cc1c[nH]cn1)C(=O)N[C@@H](CCCCN)C(=O)N[C@@H](CC(=O)O)C(=O)N[C@@H](Cc1ccccc1)C(=O)N[C@@H](Cc1ccccc1)C(=O)N[C@@H](Cc1ccccc1)C(=O)N[C@H](C)C(=O)N[C@@H](CCCN=C(N)N)C(=O)O | 109% | 750 µM | –
Ac-HKDMQLGR-OH | 107% | – | –
CC(=O)N[C@@H](Cc1c[nH]cn1)C(=O)NC(CCCCN)C(=O)N[C@@H](CC(=O)O)C(=O)NC(CC1CCCCC1)C(=O)N[C@H](CC1CCCCC1)C(=O)N[C@@H](CC(C)C)C(=O)N[C@H](C)C(=O)N[C@@H](CCCN=C(N)N)C(=O)O (single isomer, unassigned) | 71% | 600 µM | –
CC(=O)N[C@@H](Cc1c[nH]cn1)C(=O)N[C@@H](CCCCN)C(=O)N[C@@H](CC(=O)O)C(=O)N[C@@H](CC1CCCCC1)C(=O)N[C@@H](CC1CCCCC1)C(=O)N[C@@H](CC1CCCCC1)C(=O)N[C@H](C)C(=O)N[C@@H](CCCN=C(N)N)C(=O)O | 67% | 10 µM | –
CCC[C@H](NC(=O)[C@H](CC1CCCCC1)NC(=O)[C@H](CC1CCCCC1)NC(=O)[C@H](CC(=O)O)NC(=O)[C@H](CCCCN)NC(=O)[C@H](Cc1c[nH]cn1)NC(C)=O)C(=O)N[C@H](C)C(=O)N[C@@H](CCCN=C(N)N)C(=O)O | 55% | 5.3 µM | –
CC(=O)N[C@@H](Cc1c[nH]cn1)C(=O)N[C@@H](CCCCN)C(=O)N[C@@H](CC(=O)O)C(=O)N[C@@H](CC1CCCCC1)C(=O)N[C@H](CC1CCCCC1)C(=O)N[C@@H](CC(C)C)C(=O)N[C@H](C)C(=O)N[C@@H](CCCN=C(N)N)C(=O)O | – | – | 26%
CCCC[C@H](NC(=O)[C@H](CCCC)NC(=O)[C@H](CCCC)NC(=O)[C@H](CC(=O)O)NC(=O)[C@H](CCCCN)NC(=O)[C@H](Cc1c[nH]cn1)NC(C)=O)C(=O)NCC(=O)N[C@@H](CCCN=C(N)N)C(=O)O (Ac-HKD[Nle][Nle][Nle]GR-OH) | – | 210 µM | –
